Laboratory results taken from ChEMBL document CHEMBL1154829, “Iridoids from Fraxinus excelsior with adipocyte differentiation-inhibitory and PPARalpha activation activity” (2010).
Active and inactive are the calls of the source. The calls are words filed in the database; no cut-off is given here.

How the values were obtained:
3T3-L1 [1] = assay: Inhibition of adipocyte differentiation in mouse 3T3L1 cells assessed as inhibition of 2 deoxy-D[3H]glucose uptake at 0.05 mg/ml […] by scintillation counter relative to control; format: functional
3T3-L1 [2] = assay: Inhibition of adipocyte differentiation in mouse 3T3L1 cells assessed as inhibition of 2 deoxy-D[3H]glucose uptake at 0.2 mg/ml […] by scintillation counter relative to control; format: functional
3T3-L1 [3] = assay: Inhibition of adipocyte differentiation in mouse 3T3L1 cells assessed as inhibition of 2 deoxy-D[3H]glucose uptake at 0.5 mg/ml after 15 mins by scintillation counter relative to control; format: functional
3T3-L1 [4] = assay: Inhibition of adipocyte differentiation in mouse 3T3L1 cells assessed as inhibition of 2 deoxy-D[3H]glucose uptake at 1 mg/ml […] by scintillation counter relative to control; format: functional
[5] = target: T1, Peroxisome proliferator-activated receptor alpha (Homo sapiens) (UniProt Q07869); assay: Activation of PPARalpha transfected into HEK cells at 100 uM by luciferase assay; format: cell-based; conditions: HEK293
T1 sequence (whole entry): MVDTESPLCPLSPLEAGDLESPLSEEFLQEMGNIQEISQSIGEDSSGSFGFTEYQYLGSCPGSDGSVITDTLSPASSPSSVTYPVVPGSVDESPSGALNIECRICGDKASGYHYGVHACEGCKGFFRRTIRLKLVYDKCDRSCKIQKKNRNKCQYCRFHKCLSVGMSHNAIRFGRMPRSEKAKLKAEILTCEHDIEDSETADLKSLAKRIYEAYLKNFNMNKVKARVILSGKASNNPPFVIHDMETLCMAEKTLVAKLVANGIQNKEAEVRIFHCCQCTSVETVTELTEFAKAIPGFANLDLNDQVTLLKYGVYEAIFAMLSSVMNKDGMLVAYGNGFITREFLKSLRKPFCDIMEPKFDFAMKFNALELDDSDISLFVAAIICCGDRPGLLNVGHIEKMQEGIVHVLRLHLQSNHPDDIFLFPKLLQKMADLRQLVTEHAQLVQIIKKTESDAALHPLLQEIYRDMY
Summary of the method: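 HEK cells in DMEM with 10% FBS, 1% penicillin-streptomycin and 2 mM L-glutamine at 37 °C, 5% CO2. Seeded at 80 000/well 24 h before PEI transfection (1 µg plasmid, 4 h). Compounds dissolved in DMSO and added in supplemented DMEM for 48 h. Lysate luciferase read by luminometer, normalized to β-gal, relative to DMSO control. Three independent runs; mean ± SD.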

[6] = target: T2, Solute carrier family 2, facilitated glucose transporter member 4 (Homo sapiens) (UniProt P14672); assay: Stimulation of GLUT4 glucose transport
T2 sequence (whole entry): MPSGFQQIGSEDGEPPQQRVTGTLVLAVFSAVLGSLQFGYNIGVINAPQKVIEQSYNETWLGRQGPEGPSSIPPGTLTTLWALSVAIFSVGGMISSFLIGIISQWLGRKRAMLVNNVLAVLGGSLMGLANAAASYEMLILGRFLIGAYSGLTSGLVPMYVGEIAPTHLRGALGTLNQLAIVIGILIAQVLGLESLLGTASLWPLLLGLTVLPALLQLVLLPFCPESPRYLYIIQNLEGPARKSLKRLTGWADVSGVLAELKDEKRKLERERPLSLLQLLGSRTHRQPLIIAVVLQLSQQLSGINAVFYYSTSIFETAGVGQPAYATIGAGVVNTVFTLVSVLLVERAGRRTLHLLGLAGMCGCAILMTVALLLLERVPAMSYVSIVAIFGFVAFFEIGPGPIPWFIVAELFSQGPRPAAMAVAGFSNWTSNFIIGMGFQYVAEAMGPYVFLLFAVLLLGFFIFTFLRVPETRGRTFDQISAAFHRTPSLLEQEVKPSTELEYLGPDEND

3T3-L1 [7] = assay: Inhibition of adipocyte differentiation in mouse 3T3L1 cells assessed as inhibition of 2 deoxy-D[3H]glucose uptake at 0.01 mg/ml […] by scintillation counter relative to control; format: functional
3T3-L1 [8] = assay: Inhibition of adipocyte differentiation in mouse 3T3L1 cells assessed as inhibition of 2 deoxy-D[3H]glucose uptake at 0.1 mg/ml […] by scintillation counter relative to control; format: functional

Activity [5] | activation [6] | SMILES | inhibition at 50 µg/mL (3T3-L1 [1]) | inhibition at 200 µg/mL (3T3-L1 [2]) | inhibition at 500 µg/mL (3T3-L1 [3]) | inhibition at 1000 µg/mL (3T3-L1 [4]) | inhibition at 10 µg/mL (3T3-L1 [7]) | inhibition at 100 µg/mL (3T3-L1 [8])
24.8% | inactive | C/C=C1/[C@H](O[C@@H]2O[C@H](CO[C@@H]3O[C@H](CO)[C@@H](O)[C@H](O)[C@H]3O)[C@@H](O)[C@H](O)[C@H]2O)OC=C(C(=O)OC)[C@H]1CC(=O)OCCc1ccc(O)cc1 [EXCELSIDE B] | -16.7% | -30.8% | -22.7% | -24.3% |  | 
27.9% | inactive | C/C=C1\[C@H](O[C@@H]2O[C@H](CO)[C@@H](O)[C@H](O)[C@H]2O)OC=C(C(=O)OC)[C@H]1CC(=O)OC [OLEOSIDE DIMETHYL ESTER] | -7.3% |  |  |  | 78.2% | -81%
 | inactive | C/C=C1/[C@H](O[C@@H]2O[C@H](CO)[C@@H](O)[C@H](O)[C@H]2O)OC=C(C(=O)OC)[C@H]1CC(=O)OCCc1ccc(O)cc1 [LIGSTROSIDE] | -76.4% |  |  |  | -9.3% | -9.8%
12.2% | inactive | C/C=C1\C(CC(=O)OC[C@H]2O[C@@H](OCCc3ccc(O)cc3)[C@H](O)[C@@H](O)[C@@H]2O)C(C(=O)OC)=CO[C@H]1O[C@@H]1O[C@H](CO)[C@@H](O)[C@H](O)[C@H]1O (stereo partly drawn) [NUZHENIDE] | -15.2% | -28.3% | -27.9% | -38.2% |  | 

Further lines, the molecule ahead of its results:

SMILES | Activity [5] | activation [6] | inhibition at 50 µg/mL (3T3-L1 [1]) | inhibition at 200 µg/mL (3T3-L1 [2]) | inhibition at 500 µg/mL (3T3-L1 [3]) | inhibition at 1000 µg/mL (3T3-L1 [4]) | inhibition at 10 µg/mL (3T3-L1 [7]) | inhibition at 100 µg/mL (3T3-L1 [8])
O=C(O)C1CN2C(N1)[C@H](O)[C@@H](O)[C@H](O)[C@H]2CO (stereo partly drawn) | 21% | inactive | 2.3% | -8.3% | -10.4% | -2.1% |  | 
C/C=C1/[C@H](O[C@@H]2O[C@H](CO[C@@H]3O[C@H](CO)[C@@H](O)[C@H](O)[C@H]3O)[C@@H](O)[C@H](O)[C@H]2O)OC=C(C(=O)OC)[C@H]1CC(=O)OC [EXCELSIDE A] |  | inactive | 30.9% |  |  |  | 102% | -16.6%
C/C=C1\[C@H](O[C@@H]2O[C@H](CO)[C@@H](O)[C@H](O)[C@H]2O)OC=C(C(=O)OC)[C@H]1CC(=O)O |  | inactive | -34.8% |  |  |  | -7.9% | -85.2%
C/C=C1/[C@H](O[C@@H]2O[C@H](CO)[C@@H](O)[C@H](O[C@@H]3O[C@H](CO)[C@@H](O)[C@H](O)[C@H]3O)[C@H]2O)OC=C(C(=O)OC)[C@H]1CC(=O)Oc1ccc(CCO)cc1 |  |  | -17.1% |  |  |  | 77.6% | -49.7%
